Laboratory results as given in publication PMC7218920 (Science translational medicine, 2019).

How the values were obtained:
soluble GC = assay: HEK-293 cells expressing cGMP-sensor alone; assay type: cell-based, human
How it was run: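 HEK-293 cells carrying the GloSensor cGMP luciferase reporter (pGS-40F), either transiently transfected or as a stable control line, with no NPR1. Luminescence from GloSensor reagent was read in real time after media, SNP (333 μM; a soluble GC activator) or hNPPA, hNPPB or NPPC (10 nM each). The stable line also received SNP and peptide concentration series. Transient time courses were run in triplicate.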

hNPR1 = molecular target: T1, hNPR1 (Homo sapiens, UniProt P16066); assay: HEK-hNPR1-cGMP-sensor cells, qHTS cell-based assay; conditions: stable cell-line
T1 sequence (P16066 33-1061): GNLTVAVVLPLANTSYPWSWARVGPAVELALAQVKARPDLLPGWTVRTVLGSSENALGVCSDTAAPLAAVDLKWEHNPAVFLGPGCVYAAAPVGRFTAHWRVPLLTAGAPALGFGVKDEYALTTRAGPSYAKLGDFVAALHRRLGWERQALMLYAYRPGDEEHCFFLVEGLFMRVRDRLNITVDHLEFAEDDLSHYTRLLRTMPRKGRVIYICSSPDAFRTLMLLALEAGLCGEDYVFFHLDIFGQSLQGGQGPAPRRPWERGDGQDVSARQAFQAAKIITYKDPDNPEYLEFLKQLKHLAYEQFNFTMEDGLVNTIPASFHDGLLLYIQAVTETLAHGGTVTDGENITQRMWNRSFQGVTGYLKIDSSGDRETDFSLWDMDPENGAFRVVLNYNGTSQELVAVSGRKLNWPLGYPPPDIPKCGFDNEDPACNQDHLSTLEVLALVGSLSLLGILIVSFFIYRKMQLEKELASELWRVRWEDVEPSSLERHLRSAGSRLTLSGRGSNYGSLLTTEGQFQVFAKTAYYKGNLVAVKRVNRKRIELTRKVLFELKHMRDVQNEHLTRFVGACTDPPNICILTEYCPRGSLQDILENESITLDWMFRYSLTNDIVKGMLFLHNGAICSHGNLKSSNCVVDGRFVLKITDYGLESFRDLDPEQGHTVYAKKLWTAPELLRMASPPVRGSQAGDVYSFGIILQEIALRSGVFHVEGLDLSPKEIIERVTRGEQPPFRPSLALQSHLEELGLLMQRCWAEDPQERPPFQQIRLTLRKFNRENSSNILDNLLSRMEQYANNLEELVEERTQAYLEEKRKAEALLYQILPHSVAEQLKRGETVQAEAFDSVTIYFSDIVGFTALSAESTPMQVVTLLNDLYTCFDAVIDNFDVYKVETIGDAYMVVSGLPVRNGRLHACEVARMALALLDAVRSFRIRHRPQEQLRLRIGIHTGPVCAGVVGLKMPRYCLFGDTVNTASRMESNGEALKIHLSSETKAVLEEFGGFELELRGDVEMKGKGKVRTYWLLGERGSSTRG
How it was run: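 A stable HEK-293 line expressing hNPR1 plus the GloSensor cGMP reporter (pGS-40F) was stimulated with hNPPA, hNPPB or NPPC for time courses (10 nM each) and concentration-response. For qHTS, luminescence was read before and 30 min after agonist addition. Compounds were screened at six log concentrations and confirmed at 8 concentrations. Counter-screens covered luciferase interference, cytotoxicity and SNP-stimulated cGMP-sensor-only cells.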

response of hNPR1-cGMP-reporter cells (hNPR1): with appropriate potencies
Substance: hNPPB: human natriuretic polypeptide b, NPR1 agonist
response of stable cGMP-reporter cells (soluble GC; stable cGMP-sensor control cell-line): lacked responses
luciferase activity / cGMP in cGMP reporter cells (soluble GC; transient cGMP-sensor, SNP 333 μM, peptides 10 nM): did not increase cGMP
